Assay results from ChEMBL document CHEMBL4000145, “Discovery and Optimization of a Porcupine Inhibitor” (J Med Chem, 2015).
In brackets after ≈: the same amount, converted by molar mass. Activity calls are given as the source filed them. The calls are words filed in the database; no cut-off is given here.

What was measured:
[1] = Cmax in mouse at 5 mg/kg, po; assay type: ADME, organism-based; set-up: dose 5 mg/kg, route oral; settings: in vivo
[2] = Intrinsic clearance in mouse liver microsomes; assay type: ADME, microsome; settings: read-out: CLH
[3] = target: T1, Protein-serine O-palmitoleoyltransferase porcupine (Homo sapiens) (UniProt Q9H237); test: Inhibition of PORCN-mediated V5-tagged Wnt3A palmitoylation in human HeLa cells at 100 nM measured after over night incubation by Western blot analysis; assay type: cell-based
T1 sequence (whole entry): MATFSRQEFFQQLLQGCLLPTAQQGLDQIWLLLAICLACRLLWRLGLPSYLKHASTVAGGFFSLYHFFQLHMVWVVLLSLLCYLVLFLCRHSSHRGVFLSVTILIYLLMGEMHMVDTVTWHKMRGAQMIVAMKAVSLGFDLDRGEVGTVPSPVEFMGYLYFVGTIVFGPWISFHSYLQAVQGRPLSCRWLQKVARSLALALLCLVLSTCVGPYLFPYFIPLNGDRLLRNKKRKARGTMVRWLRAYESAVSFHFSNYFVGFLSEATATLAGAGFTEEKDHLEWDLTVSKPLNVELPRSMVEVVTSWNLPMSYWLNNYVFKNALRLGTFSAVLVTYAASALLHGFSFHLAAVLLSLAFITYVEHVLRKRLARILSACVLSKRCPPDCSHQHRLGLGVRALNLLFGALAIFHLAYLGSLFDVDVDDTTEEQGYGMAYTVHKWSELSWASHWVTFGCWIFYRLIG
Outline: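 HeLa cells seeded 3 × 10⁶ per 10 cm dish, overnight at 37 °C, then transfected with 5 μg pcDNA3.2/V5-Wnt3a. After 6 h, washed and given 100 μM ω-alkynyl palmitate in medium with 5% fatty-acid-free BSA plus compound (100 nM) or DMSO, overnight at 37 °C. From 600 μg lysate, V5-Wnt3a was immunoprecipitated and click-reacted with biotin azide. Blot read-outs: anti-V5/anti-mouse Dylight 680 for total, streptavidin-Dylight 800 for acylated.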

Mus musculus [4] = test: Antitumor activity in Balb/c mouse MMTV-Wnt1 model assessed as tumor growth inhibition at 1 mg/kg administered once daily for 14 days via oral gavage relative to vehicle treated control; assay type: functional; settings: 336 h, read-out: TGI
Outline: (§1)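 Orthotopic MMTV-Wnt1 tumor fragments implanted in mammary fat pads of Balb/c nude mice. Dosing began 14 days later (day 1), with 10 mice per group and mean tumor volume 103–107 mm³. Oral gavage once daily for 14 days at 10 mL/kg in 50% PEG 400/deionized water. Doses were 1, 3 or 10 mg/kg. Caliper volumes gave %TGI versus vehicle at day 14. Statistics by one-way ANOVA with Dunnett's test.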

[5] = Oral bioavailability in mouse at 5 mg/kg; assay type: ADME, organism-based; settings: in vivo
Cytochrome P450 3A4 = Cytochrome P450 3A4 (Homo sapiens, UniProt P08684); test: Inhibition of CYP3A4 (unknown origin)
Chain of Cytochrome P450 3A4 (P08684 whole entry): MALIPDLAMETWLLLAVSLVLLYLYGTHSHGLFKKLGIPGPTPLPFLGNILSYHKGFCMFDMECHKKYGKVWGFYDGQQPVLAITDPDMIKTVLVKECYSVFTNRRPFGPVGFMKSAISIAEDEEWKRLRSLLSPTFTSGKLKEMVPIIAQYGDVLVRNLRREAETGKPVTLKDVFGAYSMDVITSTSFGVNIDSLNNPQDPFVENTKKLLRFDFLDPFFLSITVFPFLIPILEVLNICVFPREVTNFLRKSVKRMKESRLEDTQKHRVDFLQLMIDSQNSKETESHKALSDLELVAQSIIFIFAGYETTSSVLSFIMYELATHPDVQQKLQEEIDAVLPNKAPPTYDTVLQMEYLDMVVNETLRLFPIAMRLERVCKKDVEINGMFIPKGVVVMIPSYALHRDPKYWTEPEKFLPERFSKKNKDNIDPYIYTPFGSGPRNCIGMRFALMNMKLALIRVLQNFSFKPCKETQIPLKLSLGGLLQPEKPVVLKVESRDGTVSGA

[6] = Thermodynamic solubility of the compound at pH 7.4; assay type: physicochemical; settings: buffer, read-out: Therm_solubility
Outline: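 Compound at 500 μM from DMSO stock in pH 7.4 buffer, 1.0% DMSO. Incubated 18 h, then vacuum filtered. Filtrate mixed 1:1 with 1-propanol and quantified by UV spectroscopy.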

Mus musculus [7] = test: Antitumor activity in Balb/c mouse MMTV-Wnt1 model assessed as tumor growth inhibition administered once daily for 14 days via oral gavage; assay type: functional; outline: as §1
Mus musculus [8] = test: Antitumor activity in Balb/c mouse MMTV-Wnt1 model assessed as tumor growth inhibition at 3 mg/kg administered once daily for 14 days via oral gavage relative to vehicle treated control; assay type: functional; settings: 336 h, read-out: TGI; outline: as §1
[9] = target: T2, Protein-serine O-palmitoleoyltransferase porcupine (Homo sapiens, UniProt Q9H237); test: Inhibition of porcupine (unknown origin) expressed in HEK293-STF3A cells assessed as inhibition of Wnt signaling by measuring decrease in beta-catenin-mediated transcriptional activity after 24 hrs by Steady-Glo luciferase assay; assay type: cell-based
T2 sequence (Q9H237 whole entry): T1 sequence (whole entry)
Outline: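 HEK293-STF3A cells, 2 × 10⁴ per well, incubated overnight at 37 °C. Serially diluted compound added at final 50 μM to 1.5 nM. After 1 day, Steady-Glo luciferase added for 10 min at room temperature and luminescence read. IC50 derived from the dilution series.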

HT-1080 = test: Inhibition of luciferase expression in human HT1080 cells after 24 hrs; assay type: functional, cell-based
Outline: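 HT1080 cells seeded at 150 000 per well a day before transfection. Transfected with control or murine PORCN plasmid (100 ng) plus Wnt/β-catenin reporter (550 ng) and Wnt3a (50 ng). Treated with serial dilutions from 625 to 0.2 nM at 0.1% DMSO final. Luciferase measured in lysate 24 h post-transfection.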

[10] = Permeability of the compound at pH 7.4 by PAMPA assay; assay type: physicochemical; settings: read-out: permeability
[11] = Half life in mouse at 1 mg/kg, iv; assay type: ADME, organism-based; settings: in vivo
Cytochrome P450 2D6 = Cytochrome P450 2D6 (Homo sapiens, UniProt P10635); test: Inhibition of CYP2D6 (unknown origin)
Chain of Cytochrome P450 2D6 (P10635 whole entry): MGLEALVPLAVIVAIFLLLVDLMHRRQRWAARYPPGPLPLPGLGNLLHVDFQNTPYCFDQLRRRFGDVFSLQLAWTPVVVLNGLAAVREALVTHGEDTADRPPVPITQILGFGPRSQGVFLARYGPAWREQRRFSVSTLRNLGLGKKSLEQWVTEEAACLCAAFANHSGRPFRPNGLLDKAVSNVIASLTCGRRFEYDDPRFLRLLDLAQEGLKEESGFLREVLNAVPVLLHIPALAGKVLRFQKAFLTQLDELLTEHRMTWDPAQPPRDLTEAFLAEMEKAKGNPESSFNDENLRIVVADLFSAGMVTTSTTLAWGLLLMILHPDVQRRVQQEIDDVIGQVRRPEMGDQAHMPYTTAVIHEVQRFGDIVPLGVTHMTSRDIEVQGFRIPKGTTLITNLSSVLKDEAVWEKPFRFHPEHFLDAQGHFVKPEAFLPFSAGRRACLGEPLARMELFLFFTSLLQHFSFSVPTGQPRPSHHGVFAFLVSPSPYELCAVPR

[12] = AUC (0 to last) in mouse at 5 mg/kg, po; assay type: ADME, organism-based; set-up: dose 5 mg/kg, time 0 - last, route oral; settings: in vivo
Mus musculus [13] = test: Antitumor activity in Balb/c mouse MMTV-Wnt1 model assessed as tumor growth inhibition at 10 mg/kg administered once daily for 14 days via oral gavage relative to vehicle treated control; assay type: functional; settings: 336 h, read-out: TGI; outline: as §1
[14] = target: T3, Protein-serine O-palmitoleoyltransferase porcupine (Mus musculus) (UniProt Q9JJJ7); settings: 0.2 to 625 nM
T3 sequence (whole entry): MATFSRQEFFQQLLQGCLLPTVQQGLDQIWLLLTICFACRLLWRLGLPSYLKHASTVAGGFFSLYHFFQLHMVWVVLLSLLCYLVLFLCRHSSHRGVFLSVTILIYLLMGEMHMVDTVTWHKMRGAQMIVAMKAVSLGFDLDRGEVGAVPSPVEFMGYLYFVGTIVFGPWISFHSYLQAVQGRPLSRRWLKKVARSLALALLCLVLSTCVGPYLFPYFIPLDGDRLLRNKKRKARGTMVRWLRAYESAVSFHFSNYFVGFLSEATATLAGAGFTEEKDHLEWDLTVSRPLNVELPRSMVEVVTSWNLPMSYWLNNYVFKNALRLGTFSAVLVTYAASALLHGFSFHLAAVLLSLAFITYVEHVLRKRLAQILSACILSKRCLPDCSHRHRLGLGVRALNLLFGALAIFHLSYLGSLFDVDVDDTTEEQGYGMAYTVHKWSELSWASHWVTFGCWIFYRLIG

HEK293 = test: Inhibition of beta-catenin-mediated transcriptional activity in Wnt3A knock out HEK293-STF cells preincubated for 4 hrs followed by Wnt-3A conditioned medium addition measured after 24 hrs by Steady-Glo luciferase assay; settings: Homo sapiens
[15] = Cytotoxicity against HEK293 cells assessed as cell viability after 1 day by CellTiter-Glo luminescent assay; settings: human
[16] = Oral bioavailability in mouse; assay type: ADME, organism-based; settings: in vivo

C[C@H](Nc1ccc(-c2ccnn2C)nc1)C(=O)Nc1ccc(-c2cccnc2)cn1
Cmax [1]: 4270 ng/mL
microsomal CLint [2]: 8 µL/min/mg
inhibition [3]: Active
inhibition in vivo at 1 mg/kg (Mus musculus [4]): 50%
bioavailability [5]: 106%
IC50 (Cytochrome P450 3A4): > 20000 nM
solubility thermodynamic [6]: 72.5 µg/mL (≈ 181 µM)
TGI (Mus musculus [7]): Dose-dependent effect
inhibition in vivo at 3 mg/kg (Mus musculus [8]): 71%
IC50 [9]: 1 nM
inhibition (HT-1080): Dose-dependent effect
Papp [10]: 50.6 ×10⁻⁶ cm/s
half-life [11]: 1.9 h
IC50 (Cytochrome P450 2D6): 8000 nM
AUC(0-t) [12]: 12300 ng·h/mL
inhibition in vivo at 10 mg/kg (Mus musculus [13]): 91%
inhibition [14]: Active

Cn1nccc1-c1ccc(OCC(=O)Nc2ccc(-c3ccccc3)cc2)cc1
IC50 (Cytochrome P450 3A4): > 20000 nM
IC50 [9]: 4 nM
IC50 (Cytochrome P450 2D6): > 20000 nM

C[C@@H](Oc1ccc(-n2ccnc2)cc1)C(=O)Nc1ccc(-c2ccccc2)cc1
microsomal CLint [2]: 63 µL/min/mg
inhibition [3]: Active
IC50 [9]: 130 nM

C[C@H](Nc1ccc(-c2ccnn2C)nc1)C(=O)Nc1ccc(-c2ccccc2)cn1
microsomal CLint [2]: 8 µL/min/mg
IC50 (Cytochrome P450 3A4): > 20000 nM
solubility thermodynamic [6]: 4 µg/mL (≈ 10 µM)
IC50 [9]: 1 nM
Papp [10]: 113 ×10⁻⁶ cm/s
IC50 (Cytochrome P450 2D6): > 20000 nM

O=C(COc1ccc(-n2ccnc2)cc1)Nc1ccc(-c2ccccc2)cc1
microsomal CLint [2]: 37 µL/min/mg
inhibition [3]: Active
solubility thermodynamic [6]: < 1 µg/mL
IC50 [9]: 15 to 19 nM
IC50 (HEK293): > 30000 nM
Papp [10]: < 1 ×10⁻⁶ cm/s
CC50 at 24 h [15]: > 50000 nM
bioavailability [16]: < 1%

O=C(CNc1ccc(-n2ccnc2)cc1)Nc1ccc(-c2ccccc2)cc1
microsomal CLint [2]: 11 µL/min/mg
IC50 [9]: 30 nM

O=C(COc1ccc(-c2cnco2)cc1)Nc1ccc(-c2ccccc2)cc1
IC50 (Cytochrome P450 3A4): > 20000 nM
IC50 [9]: 42 nM
IC50 (Cytochrome P450 2D6): > 20000 nM

O=C(COc1ccc(-n2cccc2)cc1)Nc1ccc(-c2ccccc2)cc1
IC50 [9]: > 50000 nM

C[C@H](Nc1ccc(-n2ccnc2)cc1)C(=O)Nc1ccc(-c2ccccc2)cn1
microsomal CLint [2]: 3.5 µL/min/mg
IC50 [9]: 5 nM

Cc1nccn1-c1ccc(OCC(=O)Nc2ccc(-c3ccccc3)cc2)cc1
IC50 (Cytochrome P450 3A4): 5200 nM
IC50 [9]: 2 nM
IC50 (Cytochrome P450 2D6): 1900 nM

C[C@@H](Nc1ccc(-n2ccnc2)cc1)C(=O)Nc1ccc(-c2ccccc2)cn1
microsomal CLint [2]: 12 µL/min/mg
IC50 [9]: 689 nM

C[C@H](Oc1ccc(-n2ccnc2)cc1)C(=O)Nc1ccc(-c2ccccc2)cc1
microsomal CLint [2]: 85 µL/min/mg
IC50 [9]: 7 nM

O=C(COc1ccc(-c2ccn[nH]2)cc1)Nc1ccc(-c2ccccc2)cc1
IC50 [9]: > 50000 nM

O=C(Nc1ccc(-c2ccccc2)cc1)[C@H]1CCCN1c1ccc(-n2ccnc2)cc1
IC50 [9]: 33000 nM

O=C(Nc1ccc(-c2ccccc2)cc1)[C@@H]1CCCN1c1ccc(-n2ccnc2)cc1
microsomal CLint [2]: 18 µL/min/mg
IC50 [9]: 40 nM

C[C@H](Nc1ccc(-c2ccnn2C)nc1)C(=O)Nc1ccc(-c2cccnc2)nc1
microsomal CLint [2]: 8 µL/min/mg
IC50 (Cytochrome P450 3A4): > 20000 nM
solubility thermodynamic [6]: 102 µg/mL (≈ 255 µM)
IC50 [9]: 10 nM
Papp [10]: 26.8 ×10⁻⁶ cm/s
IC50 (Cytochrome P450 2D6): 3300 nM
